Assay results taken from ChEMBL document CHEMBL3351278, “Pyridine-3-carboxamide-6-yl-ureas as novel inhibitors of bacterial DNA gyrase: structure based design, synthesis, SAR and antimicrobial activity” (Eur J Med Chem, 2014).
pIC50: −log10 of the molar value. Converted amounts (≈) assume the structure as drawn.

What was measured:
[1] = Retention time of the compound by HPLC method; assay type: physicochemical
Staphylococcus aureus [2] = experiment: Potency shift, ratio of MIC against Staphylococcus aureus ATCC 29213 in presence of 50% horse serum to MIC against taphylococcus aureus ATCC 29213 in absence of 50% horse serum; assay type: functional
Escherichia coli [3] = experiment: Antibacterial activity against Escherichia coli N43 expressing efflux pump mutant incubated for 24 hrs by broth microdilution method; assay type: functional; conditions: N43, 24 h
Streptococcus pyogenes [4] = experiment: Antibacterial activity against Streptococcus pyogenes ATCC 51339 expressing ParE A53S mutant incubated for 24 hrs by broth microdilution method; assay type: functional; conditions: ATCC 51339, 24 h
[5] = test system: Staphylococcus epidermidis; experiment: Antibacterial activity against Staphylococcus epidermidis ATCC 12228 incubated for 24 hrs by broth microdilution method; assay type: functional; conditions: ATCC 12228, 24 h
Staphylococcus aureus [6] = experiment: Antibacterial activity against Staphylococcus aureus ATCC 29213 expressing GyrB T173N mutant incubated for 24 hrs by broth microdilution method; assay type: functional; conditions: ATCC 29213, 24 h
Haemophilus influenzae = experiment: Antibacterial activity against Haemophilus influenzae ATCC 49247 incubated for 24 hrs by broth microdilution method; assay type: functional; conditions: ATCC 49247, 24 h
Staphylococcus aureus [7] = experiment: Antibacterial activity against Staphylococcus aureus ATCC 29213 incubated for 24 hrs by broth microdilution method; assay type: functional; conditions: ATCC 29213, 24 h
Streptococcus pneumoniae = experiment: Antibacterial activity against Streptococcus pneumoniae ATCC 49616 incubated for 24 hrs by broth microdilution method; assay type: functional; conditions: ATCC 49616, 24 h
DNA gyrase = DNA gyrase (Escherichia coli, UniProt P0AES4+P0AES6); experiment: Inhibition of Escherichia coli GyrB A2B2 subunits assessed reduction in DNA supercoiling activity by malachite green dye based by spectrophotometry; assay type: protein-complex assay
Procedure, shortened: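 Inhibition was measured as loss of ATPase activity of the E. coli GyrB enzyme and reported as IC50.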

Staphylococcus aureus [8] = experiment: Antibacterial activity against Staphylococcus aureus ATCC 29213 incubated for 24 hrs in presence of 50% horse serum by broth microdilution method; assay type: functional; conditions: ATCC 29213, 24 h
Staphylococcus aureus [9] = experiment: Antibacterial activity against Staphylococcus aureus ATCC 29213 expressing GyrB T173N and ParE T167N mutant incubated for 24 hrs by broth microdilution method; assay type: functional; conditions: ATCC 29213, 24 h
Enterococcus faecalis = experiment: Antibacterial activity against Enterococcus faecalis ATCC 29212 incubated for 24 hrs by broth microdilution method; assay type: functional; conditions: ATCC 29212, 24 h
Streptococcus pyogenes [10] = experiment: Antibacterial activity against Streptococcus pyogenes ATCC 51339 incubated for 24 hrs by broth microdilution method; assay type: functional; conditions: ATCC 51339, 24 h
Escherichia coli [11] = experiment: Antibacterial activity against Escherichia coli ATCC 25922 incubated for 24 hrs by broth microdilution method; assay type: functional; conditions: ATCC 25922, 24 h
[12] = biological target: DNA topoisomerase 4 subunit B (Staphylococcus aureus, UniProt P0C1S7); experiment: Inhibition of Staphylococcus aureus ParE
DNA gyrase subunit B = DNA gyrase subunit B (Staphylococcus aureus, UniProt P0A0K8); experiment: Inhibition of Staphylococcus aureus GyrB assessed reduction in DNA supercoiling activity by malachite green dye based by spectrophotometry
[13] = biological target: DNA topoisomerase 4 subunit B (Escherichia coli K-12, UniProt P20083); experiment: Inhibition of Escherichia coli ParE
DNA topoisomerase 4 subunit B (Escherichia coli K-12, UniProt P20083), sequence (P20083 whole entry): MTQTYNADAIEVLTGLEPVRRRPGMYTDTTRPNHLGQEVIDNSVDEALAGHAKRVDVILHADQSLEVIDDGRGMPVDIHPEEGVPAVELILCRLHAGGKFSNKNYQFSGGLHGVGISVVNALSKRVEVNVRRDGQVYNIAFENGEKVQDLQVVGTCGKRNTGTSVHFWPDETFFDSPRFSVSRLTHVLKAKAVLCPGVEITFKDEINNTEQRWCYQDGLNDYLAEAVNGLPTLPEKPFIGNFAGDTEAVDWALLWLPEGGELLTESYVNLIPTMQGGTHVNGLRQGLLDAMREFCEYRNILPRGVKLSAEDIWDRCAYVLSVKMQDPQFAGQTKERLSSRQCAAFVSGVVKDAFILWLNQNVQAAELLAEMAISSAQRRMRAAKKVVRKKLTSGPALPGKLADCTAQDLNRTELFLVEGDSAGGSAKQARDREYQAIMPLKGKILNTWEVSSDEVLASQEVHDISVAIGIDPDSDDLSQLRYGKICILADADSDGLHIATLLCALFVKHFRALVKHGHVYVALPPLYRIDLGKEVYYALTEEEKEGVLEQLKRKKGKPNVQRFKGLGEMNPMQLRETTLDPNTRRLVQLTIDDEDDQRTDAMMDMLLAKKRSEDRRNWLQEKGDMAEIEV

| pIC50 [12] | pIC50 (DNA gyrase subunit B) | pIC50 [13] | SMILES | Retention_time [1] | Ratio (Staphylococcus aureus [2]) | MIC (Escherichia coli [3]) | MIC (Streptococcus pyogenes [4]) | MIC [5] | MIC (Staphylococcus aureus [6]) | MIC (Haemophilus influenzae) | MIC (Staphylococcus aureus [7]) | MIC (Streptococcus pneumoniae) | pIC50 (DNA gyrase) | MIC (Staphylococcus aureus [8]) | MIC (Staphylococcus aureus [9]) | MIC (Enterococcus faecalis) | MIC (Streptococcus pyogenes [10]) | MIC (Escherichia coli [11]) |
| --- | --- | --- | --- | --- | --- | --- | --- | --- | --- | --- | --- | --- | --- | --- | --- | --- | --- | --- |
|  |  |  | CCNC(=O)Nc1cc(Nc2ccccc2)c(C(=O)Nc2cccnc2)cn1 | 1.36 min | 4 | 8 µg/mL (≈ 21.3 µM) | 2 µg/mL (≈ 5.31 µM) | 0.25 µg/mL (≈ 0.664 µM) | 4 µg/mL (≈ 10.6 µM) | > 64 µg/mL | 1 µg/mL (≈ 2.66 µM) | 0.25 µg/mL (≈ 0.664 µM) | 6.77 | 4 µg/mL | > 64 µg/mL | 0.125 µg/mL (≈ 0.332 µM) | 1 µg/mL (≈ 2.66 µM) | > 64 µg/mL |
|  |  |  | CCNC(=O)Nc1cc(Nc2cccnc2)c(C(=O)Nc2ccccc2)cn1 | 1.46 min | 2 |  |  |  |  | > 64 µg/mL | 1 µg/mL (≈ 2.66 µM) |  | 6.37 | 2 µg/mL |  | 0.25 µg/mL (≈ 0.664 µM) | 1 µg/mL (≈ 2.66 µM) |  |
|  |  |  | CCNC(=O)Nc1cc(Nc2ccccc2)c(C(=O)Nc2ccccc2)cn1 | 1.58 min |  | 8 µg/mL (≈ 21.3 µM) | 16 µg/mL (≈ 42.6 µM) | 0.25 µg/mL (≈ 0.666 µM) | 2 µg/mL (≈ 5.33 µM) | > 64 µg/mL | 1 µg/mL (≈ 2.66 µM) | 1 µg/mL (≈ 2.66 µM) | 7.40 |  | > 64 µg/mL | 0.25 µg/mL (≈ 0.666 µM) | 2 µg/mL (≈ 5.33 µM) | > 64 µg/mL |
| 6.10 | 7.39 | 4.38 | CCNC(=O)Nc1cc(Nc2ccc(OC)cc2OC)c(C(=O)Nc2cccnc2)cn1 |  |  |  |  |  |  |  | 1 µg/mL (≈ 2.29 µM) |  | 7.34 |  |  |  |  | > 64 µg/mL |
| 7.07 | 7.62 | 6.03 | CCNC(=O)Nc1cc(Nc2ccc(O)cc2)c(C(=O)Nc2cccnc2)cn1 |  |  |  |  |  |  |  | 8 µg/mL (≈ 20.4 µM) |  | 7.55 |  |  |  |  | > 64 µg/mL |
|  |  |  | CCNC(=O)Nc1cc(Nc2ccccc2)c(C(=O)Nc2ccc(NC(C)=O)nc2)cn1 | 1.45 min | 4 | > 64 µg/mL | 2 µg/mL (≈ 4.61 µM) | 0.25 µg/mL (≈ 0.577 µM) | > 64 µg/mL | > 64 µg/mL | 2 µg/mL (≈ 4.61 µM) | 0.125 µg/mL (≈ 0.288 µM) | 7.41 | 8 µg/mL | > 64 µg/mL | 0.125 µg/mL (≈ 0.288 µM) | 0.5 µg/mL (≈ 1.15 µM) | > 64 µg/mL |
|  |  |  | CCNC(=O)Nc1cc(-n2cccn2)c(C(=O)Nc2cccc(Cl)c2)cn1 | 1.83 min |  | 32 µg/mL (≈ 83.2 µM) | 16 µg/mL (≈ 41.6 µM) | 2 µg/mL (≈ 5.2 µM) | 32 µg/mL (≈ 83.2 µM) | > 64 µg/mL | 8 µg/mL (≈ 20.8 µM) | 1 µg/mL (≈ 2.6 µM) | 5.53 |  | > 64 µg/mL | 1 µg/mL (≈ 2.6 µM) | 4 µg/mL (≈ 10.4 µM) | > 64 µg/mL |
|  |  | 6.11 | CCNC(=O)Nc1cc(Nc2cccc(O)c2)c(C(=O)Nc2cccnc2)cn1 |  |  |  |  |  |  |  |  |  | 7.44 |  |  |  |  | > 64 µg/mL |
|  |  |  | CCNC(=O)Nc1cc(Nc2ccccc2)c(C(=O)Nc2ccc(N3CCOCC3)nc2)cn1 | 1.47 min | 8 | > 64 µg/mL | 4 µg/mL (≈ 8.67 µM) | 1 µg/mL (≈ 2.17 µM) | > 64 µg/mL | > 64 µg/mL | 2 µg/mL (≈ 4.33 µM) | 0.5 µg/mL (≈ 1.08 µM) | 6.96 | 16 µg/mL | > 64 µg/mL | 0.25 µg/mL (≈ 0.542 µM) | 1 µg/mL (≈ 2.17 µM) | > 64 µg/mL |
|  |  |  | CCNC(=O)Nc1cc(Nc2ccccc2)c(C(=O)Nc2cccc(C)c2)cn1 | 1.68 min |  | > 64 µg/mL | > 64 µg/mL | 0.5 µg/mL (≈ 1.28 µM) | > 64 µg/mL | > 64 µg/mL | 1 µg/mL (≈ 2.57 µM) | 0.5 µg/mL (≈ 1.28 µM) | 6.85 |  | > 64 µg/mL | 0.125 µg/mL (≈ 0.321 µM) | 2 µg/mL (≈ 5.14 µM) | > 64 µg/mL |
